Results published in ChEMBL document CHEMBL4428127, “Discovery of 5-Phenyl-N-(pyridin-2-ylmethyl)-2-(pyrimidin-5-yl)quinazolin-4-amine as a Potent I Kur Inhibitor” (ACS Med Chem Lett, 2016).

Columns and labels:
[1] = biological target: T1, Potassium voltage-gated channel subfamily A member 5 (Homo sapiens, UniProt P22460); assay: Inhibition of human Kv1.5 transfected in mouse LTK cells; format: cell-based
[2] = biological target: Voltage-gated inwardly rectifying potassium channel KCNH2 (Homo sapiens, UniProt Q12809); assay: Inhibition of human ERG expressed in HEK293 cells by thallium flux assay; format: cell-based
[3] = biological target: T1, Potassium voltage-gated channel subfamily A member 5; assay: Inhibition of human Kv1.5 transfected in mouse LTK cells at 0.3 uM; format: cell-based
hERG (KCNH2) [4] = biological target: T2, hERG (KCNH2) (Homo sapiens, UniProt Q12809); assay: Inhibition of human ERG expressed in HEK293 cells at 1 uM by thallium flux assay; format: cell-based; details: HEK293 cells that express hERG
[5] = Metabolic stability in rat liver microsomes assessed as parent compound remaining at 10 mins; format: ADME, Microsome; details: read-out: Stability
Procedure, shortened: (§1)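 Compound incubated with rat or mouse liver microsomes; percent parent remaining measured at 10 min.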

[6] = Metabolic stability in mouse liver microsomes assessed as parent compound remaining at 10 mins; format: ADME, Microsome; details: read-out: Stability; procedure, shortened: as §1
Cytochrome P450 2C9 [7] = biological target: T3, Cytochrome P450 2C9 (Homo sapiens, UniProt P11712); assay: Inhibition of CYP2C9 (unknown origin) at 1 uM; format: ADME
Cytochrome P450 2C19 [8] = biological target: T4, Cytochrome P450 2C19 (Homo sapiens, UniProt P33261); assay: Inhibition of CYP2C19 (unknown origin) at 1 uM; format: ADME
[9] = Clearance in Sprague-Dawley rat hemodynamic/VERP model at 2 mg/kg, iv; format: ADME, organism-based; details: in vivo
[10] = Volume of distribution at steady state in Sprague-Dawley rat hemodynamic/VERP model at 2 mg/kg, iv; format: ADME, organism-based; details: in vivo, read-out: Vdss
[11] = Half life in Sprague-Dawley rat hemodynamic/VERP model at 2 mg/kg, iv; format: ADME, organism-based; details: in vivo
[12] = Half life in Sprague-Dawley rat hemodynamic/VERP model at 5 mg/kg, po; format: ADME, organism-based; details: in vivo
[13] = Oral bioavailability in Sprague-Dawley rat hemodynamic/VERP model at 5 mg/kg; format: ADME, organism-based; details: in vivo
Rattus norvegicus = assay: Pro-arrhythmic activity in rat assessed as increase in ventricular effective refractory period at 10 mg/kg, iv as 10 mins infusion; format: ADME, organism-based; details: in vivo
Procedure, shortened: (§2)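 Rats fitted with a multielectrode catheter in the left ventricle to record ventricular effective refractory period. Dose 10 mg/kg i.v. infused over 10 min, n = 2. Percent VERP increase reported together with the plasma concentration reached.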

Oryctolagus cuniculus = assay: Increase in atrial effective refractory period in rabbit at 3 mg/kg, iv as 30 mins infusion measured at 20 mins; format: functional
Procedure, shortened: (§3)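 Anesthetized rabbits given 3 mg/kg i.v. in DMF vehicle, infused over 30 min, n = 3–4. Atrial ERP, VERP, QTc (Delta QTc cf), systolic and mean blood pressure, and heart rate recorded as change at 20 min. Plasma concentration sampled at the end of infusion.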

[14] = Plasma concentration in rabbit at 3 mg/kg, iv as 30 mins infusion; format: ADME, organism-based, Oryctolagus cuniculus; procedure, shortened: as §3
Cytochrome P450 2C9 [15] = biological target: T3, Cytochrome P450 2C9; assay: Inhibition of CYP2C9 (unknown origin) at 4 uM; format: ADME
Cytochrome P450 2C19 [16] = biological target: T4, Cytochrome P450 2C19; assay: Inhibition of CYP2C19 (unknown origin) at 3 uM; format: ADME
[17] = Toxicity in Sprague-Dawley rat VEPR model assessed as seizures at plasma concentration of 7.7 uM administered at 10 mg/kg, iv; format: organism-based; details: in vivo
[18] = Toxicity in rabbit assessed as change in corrected QT time interval at 3 mg/kg as 30 mins infusion; format: organism-based, Oryctolagus cuniculus; details: in vivo, iv, 0.5 h; procedure, shortened: as §3
[19] = Toxicity in rabbit assessed as change in systolic blood pressure at 3 mg/kg, iv as 30 mins infusion measured at 20 mins; format: organism-based, Oryctolagus cuniculus; details: in vivo; procedure, shortened: as §3
[20] = Toxicity in rabbit assessed as change in mean blood pressure at 3 mg/kg, iv as 30 mins infusion measured at 20 mins; format: organism-based, Oryctolagus cuniculus; details: in vivo; procedure, shortened: as §3
[21] = Toxicity in rabbit assessed as change in heart rate at 3 mg/kg, iv as 30 mins infusion measured at 20 mins; format: organism-based, Oryctolagus cuniculus; details: in vivo; procedure, shortened: as §3
[22] = Plasma concentration in rat VERP model at 3 mg/kg, iv as 5 mins infusion measured 10 mins post dose; format: ADME, organism-based
Procedure, shortened: (§4)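 Rat VERP model, i.v. infusion over 5 min at 3 or 10 mg/kg. Plasma and brain concentrations measured 10 min after the end of infusion.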

[23] = Drug uptake in brain of rat VERP model at 3 mg/kg, iv as 5 mins infusion measured 10 mins post dose; format: ADME, organism-based; details: read-out: Drug uptake; procedure, shortened: as §4
[24] = Plasma concentration in rat VERP model at 10 mg/kg, iv as 5 mins infusion measured 10 mins post dose; format: ADME, organism-based; procedure, shortened: as §4
[25] = Drug uptake in brain of rat VERP model at 10 mg/kg, iv as 5 mins infusion measured 10 mins post dose; format: ADME, organism-based; details: read-out: Drug uptake; procedure, shortened: as §4
hERG (KCNH2) [26] = biological target: T2, hERG (KCNH2); assay: Inhibition of human ERG expressed in HEK293 cells at 10 uM by thallium flux assay; format: cell-based; details: HEK293 cells that express hERG
hERG (KCNH2) [27] = biological target: T2, hERG (KCNH2); assay: Inhibition of human ERG expressed in HEK293 cells at 0.3 uM by thallium flux assay; format: cell-based; details: HEK293 cells that express hERG
[28] = Stability in rat liver microsomes; format: ADME, Microsome
[29] = Pro-arrhythmic activity in rat assessed as plasma concentration required to increase 98 +/- 3% ventricular effective refractory period at 10 mg/kg, iv as 10 mins infusion; format: ADME, organism-based; procedure, shortened: as §2

T1 sequence (P22460 whole entry): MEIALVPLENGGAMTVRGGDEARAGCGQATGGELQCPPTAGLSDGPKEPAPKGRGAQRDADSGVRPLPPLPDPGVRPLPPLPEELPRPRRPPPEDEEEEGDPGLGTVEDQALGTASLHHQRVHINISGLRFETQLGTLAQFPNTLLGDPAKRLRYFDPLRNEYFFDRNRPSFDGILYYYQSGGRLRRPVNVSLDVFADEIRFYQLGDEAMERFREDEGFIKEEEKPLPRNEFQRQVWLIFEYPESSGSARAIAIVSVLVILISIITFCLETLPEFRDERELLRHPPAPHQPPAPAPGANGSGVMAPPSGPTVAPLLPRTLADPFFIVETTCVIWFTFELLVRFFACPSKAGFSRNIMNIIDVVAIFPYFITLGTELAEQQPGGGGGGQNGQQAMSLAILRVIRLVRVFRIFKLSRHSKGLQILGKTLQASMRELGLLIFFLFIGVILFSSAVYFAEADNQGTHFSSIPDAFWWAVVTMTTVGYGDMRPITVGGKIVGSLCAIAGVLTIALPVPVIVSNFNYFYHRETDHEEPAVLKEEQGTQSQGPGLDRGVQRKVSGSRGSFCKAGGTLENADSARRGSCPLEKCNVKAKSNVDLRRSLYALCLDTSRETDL
T2 sequence (Q12809 whole entry): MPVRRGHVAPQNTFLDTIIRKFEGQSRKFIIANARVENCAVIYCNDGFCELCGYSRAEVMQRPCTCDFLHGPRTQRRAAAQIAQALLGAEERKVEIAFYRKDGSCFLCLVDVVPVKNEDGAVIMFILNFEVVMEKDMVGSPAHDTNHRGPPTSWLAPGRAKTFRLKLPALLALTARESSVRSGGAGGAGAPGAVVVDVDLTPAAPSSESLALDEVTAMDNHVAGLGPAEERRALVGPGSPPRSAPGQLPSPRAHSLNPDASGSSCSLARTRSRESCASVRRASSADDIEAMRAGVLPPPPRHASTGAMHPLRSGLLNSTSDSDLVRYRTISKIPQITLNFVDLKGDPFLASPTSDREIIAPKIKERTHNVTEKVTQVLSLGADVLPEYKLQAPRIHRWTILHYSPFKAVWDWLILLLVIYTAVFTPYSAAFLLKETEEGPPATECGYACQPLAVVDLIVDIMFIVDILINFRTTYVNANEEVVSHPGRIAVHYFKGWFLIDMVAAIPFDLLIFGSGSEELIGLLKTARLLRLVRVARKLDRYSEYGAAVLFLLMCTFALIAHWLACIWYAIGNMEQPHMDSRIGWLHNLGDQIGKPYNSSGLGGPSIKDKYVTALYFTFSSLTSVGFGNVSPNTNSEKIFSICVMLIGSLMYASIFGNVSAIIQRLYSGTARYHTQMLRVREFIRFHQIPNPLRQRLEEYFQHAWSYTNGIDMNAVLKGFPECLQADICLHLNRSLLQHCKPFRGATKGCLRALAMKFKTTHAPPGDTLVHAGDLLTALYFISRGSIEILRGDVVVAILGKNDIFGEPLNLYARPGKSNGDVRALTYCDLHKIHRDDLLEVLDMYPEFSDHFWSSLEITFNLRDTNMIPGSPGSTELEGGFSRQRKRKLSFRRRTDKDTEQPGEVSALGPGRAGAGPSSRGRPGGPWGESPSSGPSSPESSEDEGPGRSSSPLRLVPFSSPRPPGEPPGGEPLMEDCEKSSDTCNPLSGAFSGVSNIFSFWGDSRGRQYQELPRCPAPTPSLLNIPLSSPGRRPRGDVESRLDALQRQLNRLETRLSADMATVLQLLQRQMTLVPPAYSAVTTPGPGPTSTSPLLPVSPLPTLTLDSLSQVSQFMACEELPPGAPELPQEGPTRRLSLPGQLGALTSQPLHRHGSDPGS
Voltage-gated inwardly rectifying potassium channel KCNH2, sequence (Q12809 whole entry): as above
T4 sequence (P33261 whole entry): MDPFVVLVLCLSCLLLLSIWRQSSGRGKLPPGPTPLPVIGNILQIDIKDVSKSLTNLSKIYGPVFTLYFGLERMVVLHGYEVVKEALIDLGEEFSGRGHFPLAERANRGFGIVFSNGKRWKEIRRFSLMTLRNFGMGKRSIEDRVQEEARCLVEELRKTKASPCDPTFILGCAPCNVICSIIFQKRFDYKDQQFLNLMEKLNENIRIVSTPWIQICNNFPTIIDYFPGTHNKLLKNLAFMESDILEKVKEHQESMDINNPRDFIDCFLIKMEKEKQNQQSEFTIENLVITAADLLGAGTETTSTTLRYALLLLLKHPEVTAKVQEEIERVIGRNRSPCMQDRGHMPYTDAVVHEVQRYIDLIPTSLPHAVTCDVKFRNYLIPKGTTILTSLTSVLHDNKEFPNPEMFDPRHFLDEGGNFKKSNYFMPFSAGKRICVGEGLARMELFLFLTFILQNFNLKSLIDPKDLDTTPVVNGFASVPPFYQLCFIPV
T3 sequence (P11712 whole entry): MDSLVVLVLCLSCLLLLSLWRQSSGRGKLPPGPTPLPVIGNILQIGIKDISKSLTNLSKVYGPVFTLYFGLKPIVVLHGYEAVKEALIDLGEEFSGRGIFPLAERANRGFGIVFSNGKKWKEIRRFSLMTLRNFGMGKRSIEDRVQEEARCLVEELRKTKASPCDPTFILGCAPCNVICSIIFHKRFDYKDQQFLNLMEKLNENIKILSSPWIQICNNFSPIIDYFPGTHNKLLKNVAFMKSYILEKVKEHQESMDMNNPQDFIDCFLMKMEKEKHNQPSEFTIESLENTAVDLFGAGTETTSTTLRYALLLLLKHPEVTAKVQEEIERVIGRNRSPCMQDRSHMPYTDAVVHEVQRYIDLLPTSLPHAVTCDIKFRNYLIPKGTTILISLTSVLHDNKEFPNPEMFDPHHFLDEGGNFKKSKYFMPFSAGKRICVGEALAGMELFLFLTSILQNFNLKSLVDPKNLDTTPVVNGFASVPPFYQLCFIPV

With `Cc1noc(C)c1-c1nc(NCc2ccccn2)c2c(-c3ccccc3)cccc2n1` the IC50 [1] was 0.09 µM and the IC50 [2] was 3.1 µM.

`NC(=O)c1ccc(-c2cccc3nc(-c4cncnc4)nc(NCc4ccccn4)c23)cc1` showed an inhibition [3] of 8%.

With `Cc1n[nH]c(C)c1-c1nc(NCc2ccccn2)c2c(-c3ccccc3)cccc2n1` the inhibition [3] was 20%.

`Fc1ccc(-c2cccc3nc(-c4cncnc4)nc(NCc4ccccn4)c23)cc1` showed an IC50 [1] of 0.25 µM.

`N#Cc1ccc(-c2nc(NCc3ccccn3)c3c(-c4ccccc4)cccc3n2)cn1` gave an IC50 [1] of 0.13 µM and an inhibition at 1 µM (hERG (KCNH2) [4]) of 51%.

Work on `c1ccc(-c2cccc3nc(-c4cccnc4)nc(NCc4ccccn4)c23)cc1` yielded an IC50 [1] of 0.06 µM, a remaining at 10 min [5] of 7% and a remaining at 10 min [6] of 22%. For the same compound, the “inhibition (INH)” value (Cytochrome P450 2C9 [7]) was “Active” and the “inhibition (INH)” value (Cytochrome P450 2C19 [8]) was “Active”.

For `FC(F)(F)c1ccc(-c2cccc3nc(-c4cncnc4)nc(NCc4ccccn4)c23)cc1`, the IC50 [1] was 0.15 µM.

Compound `Cc1nc(NCc2ccccn2)c2c(-c3ccccc3)cccc2n1` has an inhibition [3] of 72% and an IC50 [2] of 4.6 µM.

For `FC(F)(F)c1nc(NCc2ccccn2)c2c(-c3ccccc3)cccc2n1`, the IC50 [1] was 0.08 µM and the IC50 [2] was 10 µM.

Compound `c1ccc(-c2cccc3nc(C4CC4)nc(NCc4ccccn4)c23)cc1` has an IC50 [1] of 0.17 µM.

Work on `Clc1nc(NCc2ccccn2)c2ccc(-c3ccccc3)cc2n1` yielded an inhibition [3] of 9%.

With `Fc1cccc(-c2cccc3nc(-c4cncnc4)nc(NCc4ccccn4)c23)c1` the inhibition [3] was 37%.

Work on `c1ccc(-c2cccc3nc(-c4ccncc4)nc(NCc4ccccn4)c23)cc1` yielded an IC50 [1] of 0.04 µM and an IC50 [2] of 6.7 µM.

`CN(C)c1nc(NCc2ccccn2)c2c(-c3ccccc3)cccc2n1` showed an inhibition [3] of 59% and an IC50 [2] of 2.5 µM.

`COc1ncc(-c2nc(NCc3ccccn3)c3c(-c4ccccc4)cccc3n2)cn1` showed an IC50 [1] of 0.1 µM.

In the case of `c1ccc(-c2cccc3nc(-c4cncnc4)nc(NCc4ccccn4)c23)cc1`, the IC50 [1] is reported as 0.09 µM, the clearance [9] is reported as 0.276 L/h/kg and the Vd [10] is reported as 5.2 L/kg. It also gave a half-life [11] of 15 h, a half-life [12] of 3.5 h and a bioavailability [13] of 6.3%. For the same compound, the Activity (Rattus norvegicus) was “Non-Toxic”, the Activity (Oryctolagus cuniculus) was 21.4% and the concentration at 0.5 h [14] was 2.7 µM. The remaining at 10 min [5] was 58%, the remaining at 10 min [6] was 75% and the “inhibition (INH)” value (Cytochrome P450 2C9 [15]) was “Active”. The “inhibition (INH)” value (Cytochrome P450 2C19 [16]) was “Active”, the Activity [17] was “Non-Toxic” and the Time [18] was 13 ms. The Activity [19] was -3.4%, the Activity [20] was -3.8% and the Activity [21] was -3.1%. It also gave a concentration at 10 min [22] of 3.1 µM, a concentration at 10 min [23] of 8.8 µM and a concentration at 10 min [24] of 7.7 µM. The concentration at 10 min [25] was 25 µM and the inhibition at 10 µM (hERG (KCNH2) [26]) was 43%.

Compound `COc1cncc(-c2nc(NCc3ccccn3)c3c(-c4ccccc4)cccc3n2)c1` has an IC50 [1] of 0.12 µM.

Work on `O=c1ccc(-c2nc(NCc3ccccn3)c3c(-c4ccccc4)cccc3n2)c[nH]1` yielded an IC50 [1] of 0.11 µM and an inhibition at 0.3 µM (hERG (KCNH2) [27]) of 91%.

In the case of `Clc1nc(NCc2ccccn2)c2cccc(-c3ccccc3)c2n1`, the inhibition [3] is reported as 9%.

Compound `c1ccc(-c2cccc3nc(-c4cn[nH]c4)nc(NCc4ccccn4)c23)cc1` has an IC50 [1] of 0.16 µM and an inhibition at 1 µM (hERG (KCNH2) [4]) of 88%.

With `N#Cc1nc(NCc2ccccn2)c2c(-c3ccccc3)cccc2n1` the IC50 [1] was 0.05 µM and the IC50 [2] was over 80 µM.

With `NC(=O)c1nc(NCc2ccccn2)c2c(-c3ccccc3)cccc2n1` the inhibition [3] was 9%.

Work on `c1ccc(-c2cccc3nc(-c4cncs4)nc(NCc4ccccn4)c23)cc1` yielded an IC50 [1] of 0.05 µM and an IC50 [2] of 6.2 µM.

Work on `Clc1nc(NCc2ccccn2)c2cc(-c3ccccc3)ccc2n1` yielded an inhibition [3] of 14%.

For `Cn1cncc1-c1nc(NCc2ccccn2)c2c(-c3ccccc3)cccc2n1`, the inhibition [3] was 41% and the IC50 [2] was 2.7 µM.

`Clc1nc(NCc2ccccn2)c2c(-c3ccccc3)cccc2n1` showed an IC50 [1] of 0.07 µM, an inhibition [3] of 86% and an IC50 [2] of over 80 µM. The Stability [28] was “Unstable”, the clearance [9] was 0.492 L/h/kg and the Vd [10] was 2.3 L/kg. For the same compound, the half-life [11] was 7.3 h, the half-life [12] was 1.9 h and the bioavailability [13] was 10%. For the same compound, the concentration at 10 min [29] was 26 µM, the Activity (Rattus norvegicus) was 98% and the Activity (Oryctolagus cuniculus) was 9%. The concentration at 0.5 h [14] was 9.1 µM, the Activity [19] was 0.1% and the Activity [20] was -1%. The Activity [21] was -3.2%.

`COCCNc1ncc(-c2nc(NCc3ccccn3)c3c(-c4ccccc4)cccc3n2)cn1` gave an inhibition [3] of 20%.
